In ChEMBL document CHEMBL3352233, “N-[6-(4-butanoyl-5-methyl-1H-pyrazol-1-yl)pyridazin-3-yl]-5-chloro-1-[2-(4-methylpiperazin-1-yl)-2-oxoethyl]-1H-indole-3-carboxamide (SAR216471), a novel intravenous and oral, reversible, and directly acting P2Y12 antagonist” (J Med Chem, 2014):

test system: not listed separately; assay: Metabolic stability in rat liver microsomes assessed as compound metabolism after 20 mins incubation in presence of 1 mM NADPH; assay type: ADME; details: liver microsomes, read-out: Drug metabolism
Procedure, shortened: (§1)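 Hepatic microsomal fractions are incubated with compound for 20 min with 1 mM NADPH. Result is reported as % metabolized, i.e. 100 minus % unchanged compound.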

| SMILES | metabolised at 20 min |
| --- | --- |
| CC(=O)c1cnn(-c2ccc(NC(=O)c3cn(CC(=O)N4CCN(C)CC4)c4ccc(Cl)cc34)cc2)c1C | 47% |
| CCCC(=O)c1cnn(-c2ccc(NC(=O)c3cn(CC(=O)O)c4cc(C)c(C)cc34)cc2)c1C | 2% |

Now from value to compound:

| metabolised at 20 min | SMILES |
| --- | --- |
| 25% | CCCC(=O)c1cnn(-c2ccc(NC(=O)c3cn(CC(=O)N4C[C@@H]5C[C@@H](O)CN5C[C@@H]4C)c4ccc(C)cc34)cc2)c1C |
| 1% | CCCC(=O)c1cnn(-c2ccc(NC(=O)c3cn(CC(=O)O)c4ccc(C)cc34)cc2)c1C |
| 63% | CCCC(=O)c1cnn(-c2ccc(NC(=O)c3cn(CC(=O)N4CCN(C)CC4)c4ccc(OC)cc34)cc2)c1C |

test system: not listed separately; assay: Metabolic stability in human liver microsomes assessed as compound metabolism after 20 mins incubation in presence of 1 mM NADPH; assay type: ADME; details: liver microsomes, read-out: Drug metabolism; procedure, shortened: as §1

| SMILES | metabolised at 20 min |
| --- | --- |
| CC(=O)c1cnn(-c2ccc(NC(=O)c3cn(CC(=O)N4CCN(C)CC4)c4ccc(Cl)cc34)cc2)c1C | 40% |
| CCCC(=O)c1cnn(-c2ccc(NC(=O)c3cn(CC(=O)O)c4cc(C)c(C)cc34)cc2)c1C | 4% |

Continued, values first:

| metabolised at 20 min | SMILES |
| --- | --- |
| 61% | CCCC(=O)c1cnn(-c2ccc(NC(=O)c3cn(CC(=O)N4C[C@@H]5C[C@@H](O)CN5C[C@@H]4C)c4ccc(C)cc34)cc2)c1C |
| 5% | CCCC(=O)c1cnn(-c2ccc(NC(=O)c3cn(CC(=O)O)c4ccc(C)cc34)cc2)c1C |
| 68% | CCCC(=O)c1cnn(-c2ccc(NC(=O)c3cn(CC(=O)N4CCN(C)CC4)c4ccc(OC)cc34)cc2)c1C |

biological target: P2Y purinoceptor 12 (Homo sapiens, UniProt Q9H244); assay: Displacement of [33P]2MeS-ADP from P2Y12 receptor (unknown origin) transfected in CHO cells after 30 mins by scintillation counting analysis; assay type: cell-based; details: not given
Sequence (Q9H244 whole entry): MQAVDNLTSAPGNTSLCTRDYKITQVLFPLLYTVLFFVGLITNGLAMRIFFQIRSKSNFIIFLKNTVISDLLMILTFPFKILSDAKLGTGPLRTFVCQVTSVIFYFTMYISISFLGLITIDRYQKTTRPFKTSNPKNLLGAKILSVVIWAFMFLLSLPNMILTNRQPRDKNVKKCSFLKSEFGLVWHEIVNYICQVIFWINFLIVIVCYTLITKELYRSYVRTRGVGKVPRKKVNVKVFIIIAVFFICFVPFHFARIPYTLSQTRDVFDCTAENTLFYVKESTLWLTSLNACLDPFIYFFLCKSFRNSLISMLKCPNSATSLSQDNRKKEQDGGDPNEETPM
Procedure, shortened: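 P2Y12-expressing CHO cells (35 × 10³/sample) in PBS with 1 mM EDTA and 0.2% BSA are exposed to compound for 30 min. [³³P]2-MeS-ADP (0.16 nM) is then added for 15 min at 20 °C, in triplicate. Filtration separates free from bound ligand, followed by scintillation counting. Nonspecific binding uses 1 mM unlabeled ADP. IC50 comes from a four-parameter logistic fit with asymptotes fixed at 0 and 100. n = 2.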

| SMILES | IC50 |
| --- | --- |
| CCCC(=O)c1cnn(-c2ccc(NC(=O)n3cc(CCCC(=O)O)c4ccc(C)cc43)cc2)c1C | 47 nM |
| CCCC(=O)c1cnn(-c2ccc(NC(=O)c3cn(CCCC(=O)O)c4ccc(C)cc34)cc2)c1C | 24 nM |
| CCCC(=O)c1cnn(-c2ccc(NC(=O)c3cn(CC(=O)NCCn4ccnc4)c4ccc(C)cc34)cc2)c1C | 61 nM |
| CCCC(=O)c1cnn(-c2ccc(NC(=O)c3cn(CC(=O)N(C)CCNC)c4ccc(C)cc34)cc2)c1C | 94 nM |
| CC(=O)c1cnn(-c2ccc(NC(=O)c3cn(CC(=O)N4CCN(C)CC4)c4ccc(Cl)cc34)cc2)c1C | 143 nM |
| CCCC(=O)c1cnn(-c2ccc(NC(=O)Nc3cc(C)ccc3OCCCC(=O)O)cc2)c1C | 17 nM |
| CCCC(=O)c1cnn(-c2ccc(NC(=O)c3cn(CC(=O)O)c4ccc(C)c(C)c34)cc2)c1C | 272 nM |
| CCCC(=O)c1cnn(-c2ccc(NC(=O)c3cn(CC(=O)O)c4cc(C)c(C)cc34)cc2)c1C | 5.1 nM |
| CCOC(=O)c1c(C)nn(-c2ccc(C(=O)NCc3ccccc3OC)cc2)c1C | 1540 nM |
| CCCC(=O)c1cnn(-c2ccc(OC(=O)c3cn(CC(=O)N4CCN(C)CC4)c4ccc(Cl)cc34)cc2)c1C | 480 nM |
| CCCC(=O)c1cnn(-c2cnc(NC(=O)c3cn(CC(=O)N4CCN(C)CC4)c4ccc(Cl)cc34)cn2)c1C | 275 nM |
| CCCC(=O)c1cnn(-c2ccc(NC(=O)c3cn(CC(=O)N4CCN(C)CC4)c4cc(Br)c(C)cc34)cc2)c1C | 118 nM |
| CCOC(=O)c1c(C)nn(-c2ccc(NC(=O)Nc3ccccc3OCCCC(=O)O)cc2)c1C | 80 nM |
| CCCC(=O)c1cnn(-c2ccc(NC(=O)c3cn(CC(=O)NC4CCCN(C)C4)c4ccc(C)cc34)cc2)c1C (stereo not drawn) | 71 nM |
| CCCC(=O)c1cnn(-c2ccc(NC(=O)c3cn(CC(=O)N4CCN(C)CC4)c4ccc(Cl)cc34)c(C(=O)O)c2)c1C | 75 nM |
| CCCC(=O)c1cnn(-c2ccc(NC(=O)c3cn(CC(=O)N4CCN(C)CC4)c4cc(Cl)c(C)cc34)cc2)c1C | 138 nM |
| CCOC(=O)c1c(C)nn(-c2ccc(NC(=O)Nc3ccc(Cl)cc3)cc2)c1C | 1260 nM |
| CCCC(=O)c1cnn(-c2ccc(NC(=O)c3cn(CC(=O)NC(C)CN(C)C)c4ccc(C)cc34)cc2)c1C (stereo not drawn) | 88 nM |
| CCCC(=O)c1cnn(-c2ccc(NC(=O)c3cn(CC(=O)N4CCN(C)CC4)c4cc(Cl)c(Cl)cc34)cc2)c1C | 99 nM |
| CCCC(=O)c1cnn(-c2ccc(NC(=O)c3cn(CC(=O)N4CCN(C)CC4)c4ccc(Cl)cc34)c(C(N)=O)c2)c1C | 266 nM |
| CCCC(=O)c1cnn(-c2ccc(NC(=O)c3cn(CC(=O)N4CCN(C)CC4)c4ccc(F)cc34)cc2)c1C | 142 nM |
| CCCC(=O)c1cnn(-c2ccc(N(C)C(=O)c3cn(CC(=O)O)c4ccc(C)cc34)cc2)c1C | 304 nM |
| CCCC(=O)c1cnn(-c2ccc3c(c2)OCCN3C(=O)c2cn(CC(=O)N3CCN(C)CC3)c3ccc(Cl)cc23)c1C | 559 nM |
| CCCC(=O)c1cnn(-c2ccc(NC(=O)c3cn(CC(=O)OC)c4ccc(C)cc34)cc2)c1C | 93 nM |
| CCCC(=O)c1cnn(-c2ccc(NC(=O)c3cn(CC(=O)N4CCNC(C)C4)c4ccc(C)cc34)cc2)c1C (stereo not drawn) | 46 nM |
| CCCC(=O)c1cnn(-c2ccc(NC(=O)c3c(C)n(CC(=O)O)c4ccc(C)cc34)cc2)c1C | 84 nM |

More lines, now with the values ahead:

| IC50 | SMILES |
| --- | --- |
| 15 nM | CCCC(=O)c1cnn(-c2ccc(NC(=O)c3cn(CC(=O)N4C[C@@H]5C[C@@H](O)CN5C[C@@H]4C)c4ccc(C)cc34)cc2)c1C |
| 66 nM | CCCC(=O)c1cnn(-c2ccc(NC(=O)c3cn(CC(=O)N4CCN(CC(F)(F)F)CC4)c4ccc(C)cc34)cc2)c1C |
| 33 nM | CCCC(=O)c1cnn(-c2ccc(NC(=O)c3cn(CC(=O)N4CC5CN(C)CC5C4)c4ccc(C)cc34)cc2)c1C (stereo not drawn) |
| 76 nM | CCCC(=O)c1cnn(-c2ccc(NC(=O)c3cn(CC(=O)N4CCN(C)CC4)c4ccc(C#N)cc34)cc2)c1C |
| 71 nM | CCCC(=O)c1cnn(-c2ccc(NC(=O)c3cn(CC(=O)N4CCC(N)CC4)c4ccc(C)cc34)cc2)c1C |
| 100 nM | CCCC(=O)c1cnn(-c2ccc(NC(=O)c3cn(CC(=O)N4CCCCC4CN4CCCC4)c4ccc(C)cc34)cc2)c1C (stereo not drawn) |
| 61 nM | CCCC(=O)c1cnn(-c2ccc(NC(=O)c3cn(CC(=O)N[C@H]4CCNC4)c4ccc(C)cc34)cc2)c1C |
| 84 nM | CCCC(=O)c1cnn(-c2ccc(NC(=O)c3cn(CC(=O)N(C)CC4CCCN(C)C4)c4ccc(C)cc34)cc2)c1C (stereo not drawn) |
| 87 nM | CCCC(=O)c1cnn(-c2ccc(NC(=O)c3cn(CC(=O)N4CCC(N(C)C)C4)c4ccc(C)cc34)cc2)c1C (stereo not drawn) |
| 194 nM | CCCC(=O)c1cnn(-c2ccc(NC(=O)c3cn(CC(=O)NCCN4CCCC4)c4ccc(C)cc34)cc2)c1C |
| 0.9 nM | CCCC(=O)c1cnn(-c2ccc(NC(=O)c3cn(CC(=O)O)c4ccc(C)cc34)cc2)c1C |
| 26 nM | CCCC(=O)c1cnn(-c2ccc(NC(=O)c3cn(CC(=O)N4CCNCC4)c4ccc(C)cc34)cc2)c1C |
| 47 nM | CCCC(=O)c1cnn(-c2ccc(NC(=O)c3cn(CC(=O)N(C)C4CCN(C)C4)c4ccc(C)cc34)cc2)c1C (stereo not drawn) |
| 44 nM | CCCC(=O)c1cnn(-c2ccc(NC(=O)c3cn(CC(=O)N4CCN(C5CC5)CC4)c4ccc(C)cc34)cc2)c1C |
| 76 nM | CCCC(=O)c1cnn(-c2ccc(NC(=O)c3cn(CC(=O)N4CCN5CCCC5C4)c4ccc(C)cc34)cc2)c1C (stereo not drawn) |
| 106 nM | CCCC(=O)c1cnn(-c2ccc(NC(=O)c3cn(CC(=O)N4CC5CNCC5C4)c4ccc(C)cc34)cc2)c1C (stereo not drawn) |
| 89 nM | CCCC(=O)c1cnn(-c2ccc(NC(=O)c3cn(CC(=O)N4CC5CCN(C)C5C4)c4ccc(C)cc34)cc2)c1C (stereo not drawn) |
| 111 nM | CCCC(=O)c1cnn(-c2ccc(NC(=O)c3cn(CC(=O)N4CCCCC4CN)c4ccc(C)cc34)cc2)c1C (stereo not drawn) |
| 22 nM | CCCC(=O)c1cnn(-c2ccc(NC(=O)c3cn(CC(=O)N4CCN(C)CC4)c4ccc(OC)cc34)cc2)c1C |

| IC50 | SMILES |
| --- | --- |
| 139 nM | CCCC(=O)c1cnn(-c2ccc(NC(=O)c3cn(CC(=O)NC4CCN(C)CC4)c4ccc(C)cc34)cc2)c1C |
| 28 nM | CCCC(=O)c1cnn(-c2ccc(NC(=O)c3cn(CC(=O)N4CC(C)N(C)C(C)C4)c4ccc(C)cc34)cc2)c1C (stereo not drawn) |
| 73 nM | CCCC(=O)c1cnn(-c2ccc(NC(=O)c3cn(CC(=O)N4CCCC(N(C)C)C4)c4ccc(C)cc34)cc2)c1C (stereo not drawn) |
| 86 nM | CCCC(=O)c1cnn(-c2ccc(NC(=O)c3cn(CC(=O)N4C[C@@H]5C[C@H]4CN5)c4ccc(C)cc34)cc2)c1C |
| 102 nM | CCCC(=O)c1cnn(-c2ccc(NC(=O)c3cn(CC(=O)N4CC(C)NC(C)C4)c4ccc(C)cc34)cc2)c1C (stereo not drawn) |
| 95 nM | CCCC(=O)c1cnn(-c2ccc(NC(=O)c3cn(CC(=O)N4CCCN(C)CC4)c4ccc(C)cc34)cc2)c1C |
| 121 nM | CCCCN1CCN(C(=O)Cn2cc(C(=O)Nc3ccc(-n4ncc(C(=O)CCC)c4C)cc3)c3cc(C)ccc32)CC1 |
| 29 nM | CCCC(=O)c1cnn(-c2ccc(NC(=O)c3cn(CC(=O)N4CCN(CC5CC5)CC4)c4ccc(C)cc34)cc2)c1C |
| 94 nM | CCCC(=O)c1cnn(-c2ccc(NC(=O)c3cn(CC(=O)N4CCC(NC)C4)c4ccc(C)cc34)cc2)c1C (stereo not drawn) |
| 115 nM | CCCC(=O)c1cnn(-c2ccc(NC(=O)c3cn(CC(=O)N4CCC(NC)CC4)c4ccc(C)cc34)cc2)c1C |
| 65 nM | CCCC(=O)c1cnn(-c2ccc(NC(=O)c3cn(CC(=O)N4CCCC(NC)C4)c4ccc(C)cc34)cc2)c1C (stereo not drawn) |
| 70 nM | CCCC(=O)c1cnn(-c2ccc(NC(=O)c3cn(CC(=O)N4C[C@@H]5C[C@H]4CN5C)c4ccc(C)cc34)cc2)c1C |
| 46 nM | CCCC(=O)c1cnn(-c2ccc(NC(=O)c3cn(CC(=O)N4CCCC(N)C4)c4ccc(C)cc34)cc2)c1C (stereo not drawn) |
| 66 nM | CCCC(=O)c1cnn(-c2ccc(NC(=O)c3cn(CC(=O)N4CCN(CC)CC4)c4ccc(C)cc34)cc2)c1C |
| 92 nM | CCCC(=O)c1cnn(-c2ccc(NC(=O)c3cn(CC(=O)NCCN(C)C)c4ccc(C)cc34)cc2)c1C |
| 117 nM | CCCC(=O)c1cnn(-c2ccc(NC(=O)c3cn(CC(=O)N4CC5CCNC5C4)c4ccc(C)cc34)cc2)c1C (stereo not drawn) |
| 7 nM | CCCC(=O)c1cnn(-c2ccc(NC(=O)c3cn(CCC(=O)O)c4ccc(C)cc34)cc2)c1C |
| 124 nM | CCCC(=O)c1cnn(-c2ccc(NC(=O)c3cn(CC(=O)N(C)CCN4CCCC4)c4ccc(C)cc34)cc2)c1C |
